# In ChEMBL document CHEMBL4619807, “Exploration of Alternative Scaffolds for P2Y14 Receptor Antagonists Containing a Biaryl Core” (J Med Chem, 2020):
# Activity calls are given as the source filed them. No cut-off for these calls is given here.
# What was measured:
# Mus musculus = test: Antiasthmatic activity in Aspergillus oryzae protease-mediated C57BL/6J mouse model of allergic asthma assessed as reduction in eosinophil infiltration in bronchoalveolar lavage fluid at 10 mg/kg, ip dosed 30 mins before OVA aerosol challenge and measured 2 days post-challenge by cell differential count assay; assay type: functional, organism-based
# Translocator protein = Translocator protein (Homo sapiens, UniProt P30536); test: Binding affinity to TSPO receptor (unknown origin)
# [1] = Aqueous solubility at pH 4 by pION method; assay type: physicochemical
# How it was run: (§1)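 Equilibrium aqueous solubility measured by the pION method at pH 4.0 and at pH 7.4, in μg/mL; mean ± SD.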
# D(1B) dopamine receptor = D(1B) dopamine receptor (Homo sapiens, UniProt P21918); test: Binding affinity to dopamine D5 receptor (unknown origin)
# [2] = Aqueous solubility at pH 7.4 by pION method; assay type: physicochemical; how it was run: as §1
# [3] = Binding affinity to sigma 2 receptor (unknown origin); parameters: species or system Homo sapiens
# [4] = molecular target: Sigma non-opioid intracellular receptor 1 (Homo sapiens, UniProt Q99720); test: Binding affinity to sigma 1 receptor (unknown origin)
# [5] = molecular target: Delta-type opioid receptor (Homo sapiens, UniProt P41143); test: Binding affinity to DOR (unknown origin)
# Homo sapiens = species: Homo sapiens; test: Selectivity index, ratio of IC50 for inhibition of MRS4174 binding to human P2Y14R expressed in CHO cells to IC50 for inhibition of MRS4174 binding to mouse P2Y14R expressed in […] cells; assay type: cell-based
# How it was run: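 Ratio of human to mouse IC50 from fluorescent-tracer binding. Human P2Y14R was in CHO cells in a 96-well format. Mouse P2Y14R was in HEK293 cells, with 30 min antagonist pre-incubation and then 20 nM tracer for 30 min at 37 °C. Both read by flow cytometry.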
# [6] = Half life in rat at 0.5 mg/kg, iv; assay type: ADME, organism-based; conditions: in vivo
# [7] = Permeability from apical to basolateral side in human Caco2 cells; assay type: ADME, cell-based; conditions: caco-2
# [8] = Plasma concentration in rat at 1 mg/kg, ip after 4 hrs; assay type: ADME, organism-based
# How it was run: (§2)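 Rats dosed intraperitoneally at 1, 3 and 10 mg/kg and intravenously at 0.5 mg/kg. Solubilizing vehicle was aqueous DMSO. Plasma concentrations followed over time up to 12 h. Bioavailability derived from ip exposure relative to the iv dose.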
# [9] = Stability in mouse plasma assessed as compound remaining level at 120 mins; assay type: ADME, cell-free; conditions: 2 h
# [10] = Stability in human plasma assessed as compound remaining level at 120 mins; assay type: ADME, cell-free; conditions: 2 h
# [11] = Lipophilicity, change in Constant K of the compound by RP-HPLC analysis relative to PPTN; assay type: physicochemical
# How it was run: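 Lipophilicity taken from reversed-phase HPLC retention time on a C18 column. Elution used a 20 min gradient of 10 to 100% acetonitrile in 10 mM triethylammonium acetate. Reported as Δk against the reference antagonist.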
# [12] = Drug level in rat at 10 mg/kg, ip after 12 hrs; assay type: ADME, organism-based; conditions: in vivo; how it was run: as §2
# [13] = Plasma concentration in rat at 1 mg/kg, ip after 2 hrs; assay type: ADME, organism-based; how it was run: as §2
# Cytochrome P450 2C19 = Cytochrome P450 2C19 (Homo sapiens, UniProt P33261); test: Inhibition of CYP2C19 (unknown origin); assay type: ADME
# Cytochrome P450 2D6 = Cytochrome P450 2D6 (Homo sapiens, UniProt P10635); test: Inhibition of CYP2D6 (unknown origin); assay type: ADME
# [14] = Bioavailability in rat at 1 to 10 mg/kg, ip; assay type: ADME, organism-based; conditions: in vivo; how it was run: as §2
# P2Y purinoceptor 14 [15] = molecular target: T1, P2Y purinoceptor 14 (Homo sapiens, UniProt Q15391); test: Inhibition of MRS4174 binding to human P2Y14R expressed in CHO cells pre-incubated for 30 mins before MRS4174 addition and further incubated for 30 mins at pH 7.4 by flow cytomtery based competitive fluorescence assay; assay type: cell-based
# T1 sequence (Q15391 whole entry): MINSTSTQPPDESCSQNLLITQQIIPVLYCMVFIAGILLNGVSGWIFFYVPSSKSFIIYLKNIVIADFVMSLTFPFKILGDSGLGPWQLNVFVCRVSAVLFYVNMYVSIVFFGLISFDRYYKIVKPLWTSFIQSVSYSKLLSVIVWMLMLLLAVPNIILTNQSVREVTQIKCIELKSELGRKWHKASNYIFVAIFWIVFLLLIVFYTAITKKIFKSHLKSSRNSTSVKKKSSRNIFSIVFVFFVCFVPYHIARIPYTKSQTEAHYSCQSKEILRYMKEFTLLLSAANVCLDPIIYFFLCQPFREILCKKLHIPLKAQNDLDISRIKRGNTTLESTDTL
# [16] = Cmax in rat at 10 mg/kg, ip after 3 to 4 hrs; assay type: ADME, organism-based; parameters: dose 10 mg/kg, route intraperitoneal; conditions: in vivo; how it was run: as §2
# [17] = Half life in human liver microsomes; assay type: ADME, Microsome
# HepG2 = test: Toxicity in human HepG2 cells; assay type: cell-based
# P2Y purinoceptor 14 [18] = molecular target: T2, P2Y purinoceptor 14 (Mus musculus, UniProt Q9ESG6); test: Inhibition of MRS4174 binding to mouse P2Y14R expressed in HEK293 cells pre-incubated for 30 mins before MRS4174 addition and further incubated for 30 mins by flow cytomtery based competitive fluorescence assay; assay type: cell-based
# T2 sequence (Q9ESG6 whole entry): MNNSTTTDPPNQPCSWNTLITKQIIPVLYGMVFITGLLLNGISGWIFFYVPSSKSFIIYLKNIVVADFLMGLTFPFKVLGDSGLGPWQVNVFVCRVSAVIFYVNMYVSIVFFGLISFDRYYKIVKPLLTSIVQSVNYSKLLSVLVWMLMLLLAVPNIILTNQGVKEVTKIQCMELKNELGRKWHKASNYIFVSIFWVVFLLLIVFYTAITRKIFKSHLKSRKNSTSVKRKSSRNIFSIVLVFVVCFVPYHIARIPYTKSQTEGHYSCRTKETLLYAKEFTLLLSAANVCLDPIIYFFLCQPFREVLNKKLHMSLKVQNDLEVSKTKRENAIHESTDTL
# How it was run: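 Competitive whole-cell binding in HEK293 cells stably expressing N-terminally HA-tagged mouse P2Y14R, grown in a 24-well plate to 80–90% confluency. Antagonist given at 1 nM–100 μM in serum-containing EMEM for 30 min at 37 °C, then tracer added at 20 nM final for 30 min.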
# [19] = Half life in rat liver microsomes; assay type: ADME, Microsome
# Cytochrome P450 2C9 = Cytochrome P450 2C9 (Homo sapiens, UniProt P11712); test: Inhibition of CYP2C9 (unknown origin); assay type: ADME
# [20] = Half life in mouse liver microsomes; assay type: ADME, Microsome
# [21] = molecular target: Voltage-gated inwardly rectifying potassium channel KCNH2 (Homo sapiens, UniProt Q12809); test: Inhibition of human ERG
# [22] = Stability in rat plasma assessed as compound remaining level at 120 mins; assay type: ADME, cell-free; conditions: 2 h
# [23] = Stability in simulated gastric fluid assessed as compound remaining level at 120 mins; assay type: physicochemical; conditions: simulated gi fluid, 2 h
# [24] = Stability in simulated intestinal fluid assessed as compound remaining level at 120 mins; assay type: physicochemical; conditions: simulated gi fluid, 2 h
# [25] = Tmax in rat at 10 mg/kg, ip; assay type: ADME, organism-based; conditions: in vivo; how it was run: as §2
# [26] = Half life in rat at 1 mg/kg, ip; assay type: ADME, organism-based; conditions: in vivo
# Cannabinoid receptor 1 [27] = molecular target: T3, Cannabinoid receptor 1 (Homo sapiens, UniProt P21554); test: Antagonist activity at CB1 receptor (unknown origin)
# How it was run: (§3)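 Tested through the Psychoactive Drug Screening Program as functional agonist and antagonist at CB1 and CB2 cannabinoid receptors, with an upper test concentration of 10 μM.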
# [28] = Unbound fraction in mouse plasma; assay type: ADME, cell-free
# How it was run: (§4)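 Plasma protein binding measured at 10 μM compound in human and mouse plasma, expressed as percent unbound (mean ± SD). Verapamil and warfarin were positive controls.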
# Cannabinoid receptor 2 [29] = molecular target: T4, Cannabinoid receptor 2 (Homo sapiens, UniProt P34972); test: Agonist activity at CB2 receptor (unknown origin); how it was run: as §3
# Cannabinoid receptor 2 [30] = molecular target: T4, Cannabinoid receptor 2; test: Antagonist activity at CB2 receptor (unknown origin); how it was run: as §3
# Cannabinoid receptor 1 [31] = molecular target: T3, Cannabinoid receptor 1; test: Agonist activity at CB1 receptor (unknown origin); how it was run: as §3
# [32] = Unbound fraction in human plasma; assay type: ADME, cell-free; how it was run: as §4
# [33] = molecular target: 5-hydroxytryptamine receptor 1D (Homo sapiens, UniProt P28221); test: Binding affinity to 5HT1D receptor (unknown origin)
# 5-hydroxytryptamine receptor 1D, sequence (P28221 whole entry): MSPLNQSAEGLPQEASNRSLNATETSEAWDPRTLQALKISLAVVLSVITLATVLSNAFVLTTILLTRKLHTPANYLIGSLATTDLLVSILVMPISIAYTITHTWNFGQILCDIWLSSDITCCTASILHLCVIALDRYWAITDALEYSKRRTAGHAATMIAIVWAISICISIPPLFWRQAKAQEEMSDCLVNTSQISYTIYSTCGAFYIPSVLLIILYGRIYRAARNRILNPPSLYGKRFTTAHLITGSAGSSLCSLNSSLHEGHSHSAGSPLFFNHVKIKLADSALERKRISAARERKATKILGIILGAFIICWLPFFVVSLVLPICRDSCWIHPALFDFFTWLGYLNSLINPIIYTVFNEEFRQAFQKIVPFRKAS
# T3 sequence (P21554 whole entry): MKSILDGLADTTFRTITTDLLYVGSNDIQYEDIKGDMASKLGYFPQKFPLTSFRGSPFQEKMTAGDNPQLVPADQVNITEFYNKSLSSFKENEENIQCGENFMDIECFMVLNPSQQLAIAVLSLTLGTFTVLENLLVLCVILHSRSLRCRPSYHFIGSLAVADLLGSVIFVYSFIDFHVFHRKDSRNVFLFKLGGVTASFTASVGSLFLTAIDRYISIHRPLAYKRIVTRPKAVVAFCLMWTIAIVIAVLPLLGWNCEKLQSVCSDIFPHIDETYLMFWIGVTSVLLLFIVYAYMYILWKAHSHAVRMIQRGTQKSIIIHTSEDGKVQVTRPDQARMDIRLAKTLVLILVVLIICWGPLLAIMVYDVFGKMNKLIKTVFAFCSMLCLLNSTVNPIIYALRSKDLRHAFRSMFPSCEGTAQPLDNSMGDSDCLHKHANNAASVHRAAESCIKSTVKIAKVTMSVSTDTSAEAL
# T4 sequence (P34972 whole entry): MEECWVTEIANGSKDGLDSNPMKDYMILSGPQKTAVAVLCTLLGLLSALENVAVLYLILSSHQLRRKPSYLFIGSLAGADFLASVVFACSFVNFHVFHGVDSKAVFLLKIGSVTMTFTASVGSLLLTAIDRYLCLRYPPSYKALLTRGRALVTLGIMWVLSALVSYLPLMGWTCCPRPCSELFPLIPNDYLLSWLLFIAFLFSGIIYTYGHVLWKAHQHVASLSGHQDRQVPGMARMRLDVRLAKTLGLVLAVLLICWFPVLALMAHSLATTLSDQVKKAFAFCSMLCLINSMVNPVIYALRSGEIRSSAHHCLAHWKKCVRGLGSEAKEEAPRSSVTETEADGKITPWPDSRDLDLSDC
# Delta-type opioid receptor, sequence (P41143 whole entry): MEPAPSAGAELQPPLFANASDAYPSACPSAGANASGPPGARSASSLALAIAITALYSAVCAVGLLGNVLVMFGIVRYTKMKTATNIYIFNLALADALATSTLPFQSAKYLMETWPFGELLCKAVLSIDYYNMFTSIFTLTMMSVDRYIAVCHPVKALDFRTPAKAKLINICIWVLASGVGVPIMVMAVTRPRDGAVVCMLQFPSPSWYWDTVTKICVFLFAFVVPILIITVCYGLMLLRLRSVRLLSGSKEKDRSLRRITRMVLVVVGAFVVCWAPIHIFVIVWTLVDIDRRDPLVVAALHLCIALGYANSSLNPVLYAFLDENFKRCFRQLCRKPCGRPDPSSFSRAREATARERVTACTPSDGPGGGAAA
# Cytochrome P450 2C19, sequence (P33261 whole entry): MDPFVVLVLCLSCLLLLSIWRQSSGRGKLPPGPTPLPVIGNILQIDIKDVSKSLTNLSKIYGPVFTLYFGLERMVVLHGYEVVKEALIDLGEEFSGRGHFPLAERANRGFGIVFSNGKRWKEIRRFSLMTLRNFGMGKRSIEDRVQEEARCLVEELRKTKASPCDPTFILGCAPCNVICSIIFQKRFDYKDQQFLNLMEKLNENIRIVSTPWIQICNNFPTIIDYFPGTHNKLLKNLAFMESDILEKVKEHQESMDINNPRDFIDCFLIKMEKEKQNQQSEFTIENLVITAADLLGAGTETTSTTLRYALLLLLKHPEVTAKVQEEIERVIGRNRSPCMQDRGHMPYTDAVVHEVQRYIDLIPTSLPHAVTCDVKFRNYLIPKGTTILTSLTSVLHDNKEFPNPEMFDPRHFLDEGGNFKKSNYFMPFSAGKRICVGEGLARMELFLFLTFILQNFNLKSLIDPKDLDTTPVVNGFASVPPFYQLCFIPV
# Sigma non-opioid intracellular receptor 1, sequence (Q99720 whole entry): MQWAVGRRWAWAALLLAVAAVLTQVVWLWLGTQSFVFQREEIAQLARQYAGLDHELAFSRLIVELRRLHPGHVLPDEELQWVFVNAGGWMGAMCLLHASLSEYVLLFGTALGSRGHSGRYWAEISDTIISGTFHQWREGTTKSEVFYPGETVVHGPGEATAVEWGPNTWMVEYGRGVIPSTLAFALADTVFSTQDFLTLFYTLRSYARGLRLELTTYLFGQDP
# Cytochrome P450 2D6, sequence (P10635 whole entry): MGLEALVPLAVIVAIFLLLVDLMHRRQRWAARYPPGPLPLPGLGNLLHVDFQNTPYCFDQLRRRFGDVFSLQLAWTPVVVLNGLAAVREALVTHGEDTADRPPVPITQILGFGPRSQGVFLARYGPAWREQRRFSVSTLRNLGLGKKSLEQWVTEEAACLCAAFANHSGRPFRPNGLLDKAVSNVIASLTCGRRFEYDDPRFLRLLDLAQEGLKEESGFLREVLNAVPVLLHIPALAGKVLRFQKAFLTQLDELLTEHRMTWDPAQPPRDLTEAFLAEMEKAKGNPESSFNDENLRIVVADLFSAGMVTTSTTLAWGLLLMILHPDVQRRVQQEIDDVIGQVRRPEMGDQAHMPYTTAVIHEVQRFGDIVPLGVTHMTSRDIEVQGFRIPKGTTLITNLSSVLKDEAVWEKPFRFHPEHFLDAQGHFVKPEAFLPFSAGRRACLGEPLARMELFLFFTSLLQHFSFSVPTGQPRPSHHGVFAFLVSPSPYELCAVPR
# Voltage-gated inwardly rectifying potassium channel KCNH2, sequence (Q12809 whole entry): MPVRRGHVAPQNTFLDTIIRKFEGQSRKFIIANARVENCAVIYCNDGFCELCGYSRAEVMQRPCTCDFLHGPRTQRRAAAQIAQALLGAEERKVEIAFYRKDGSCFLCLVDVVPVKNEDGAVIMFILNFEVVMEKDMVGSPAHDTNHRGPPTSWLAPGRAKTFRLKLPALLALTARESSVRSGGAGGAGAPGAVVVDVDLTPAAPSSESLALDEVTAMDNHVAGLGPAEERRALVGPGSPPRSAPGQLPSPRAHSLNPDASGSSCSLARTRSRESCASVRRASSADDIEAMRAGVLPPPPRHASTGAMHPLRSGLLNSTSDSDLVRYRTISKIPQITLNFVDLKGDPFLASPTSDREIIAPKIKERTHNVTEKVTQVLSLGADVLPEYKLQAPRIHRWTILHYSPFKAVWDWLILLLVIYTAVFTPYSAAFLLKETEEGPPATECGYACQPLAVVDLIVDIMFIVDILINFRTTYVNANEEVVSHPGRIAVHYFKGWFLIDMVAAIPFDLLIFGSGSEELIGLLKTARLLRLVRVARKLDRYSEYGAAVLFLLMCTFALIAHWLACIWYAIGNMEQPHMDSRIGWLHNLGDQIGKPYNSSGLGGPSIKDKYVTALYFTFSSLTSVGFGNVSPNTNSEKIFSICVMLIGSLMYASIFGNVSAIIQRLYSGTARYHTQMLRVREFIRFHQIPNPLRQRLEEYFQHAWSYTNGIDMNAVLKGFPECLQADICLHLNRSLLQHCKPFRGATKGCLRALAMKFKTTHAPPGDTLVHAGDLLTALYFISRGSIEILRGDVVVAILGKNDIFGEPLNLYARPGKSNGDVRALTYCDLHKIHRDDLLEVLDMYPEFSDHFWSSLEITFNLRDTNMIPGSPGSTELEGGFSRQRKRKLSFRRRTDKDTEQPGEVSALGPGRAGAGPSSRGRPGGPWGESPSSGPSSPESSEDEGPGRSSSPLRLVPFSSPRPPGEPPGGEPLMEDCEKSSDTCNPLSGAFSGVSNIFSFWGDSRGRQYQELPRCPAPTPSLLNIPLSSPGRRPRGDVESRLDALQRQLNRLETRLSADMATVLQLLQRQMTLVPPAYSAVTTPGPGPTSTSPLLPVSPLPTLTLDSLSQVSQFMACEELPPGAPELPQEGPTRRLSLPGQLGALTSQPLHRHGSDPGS
# Cytochrome P450 2C9, sequence (P11712 whole entry): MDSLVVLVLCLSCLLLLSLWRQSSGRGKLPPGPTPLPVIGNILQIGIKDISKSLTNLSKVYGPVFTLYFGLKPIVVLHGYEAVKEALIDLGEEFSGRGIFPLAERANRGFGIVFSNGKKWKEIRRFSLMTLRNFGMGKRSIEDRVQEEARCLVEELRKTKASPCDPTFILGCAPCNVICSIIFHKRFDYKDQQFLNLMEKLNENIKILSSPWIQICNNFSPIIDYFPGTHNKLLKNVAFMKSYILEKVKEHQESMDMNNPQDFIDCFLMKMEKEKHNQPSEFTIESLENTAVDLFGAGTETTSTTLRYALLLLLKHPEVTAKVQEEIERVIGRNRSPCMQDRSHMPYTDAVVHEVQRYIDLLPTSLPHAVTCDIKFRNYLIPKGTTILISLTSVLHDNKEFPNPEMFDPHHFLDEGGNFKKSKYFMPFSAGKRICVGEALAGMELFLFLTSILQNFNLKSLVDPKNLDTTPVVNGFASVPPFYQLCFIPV
# Translocator protein, sequence (P30536 whole entry): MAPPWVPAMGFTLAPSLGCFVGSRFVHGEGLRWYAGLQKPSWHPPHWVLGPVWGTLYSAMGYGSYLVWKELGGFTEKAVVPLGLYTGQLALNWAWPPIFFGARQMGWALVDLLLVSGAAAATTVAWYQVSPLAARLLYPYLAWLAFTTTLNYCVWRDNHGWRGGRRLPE
smiles,measurement,setting,value
C#CCCCCN1CCC(c2ccc(-c3cc(C(=O)O)cc4cc(-c5ccc(C(F)(F)F)cc5)ccc34)cc2)CC1,Activity,Mus musculus,Active
O=C(O)c1cc(-c2ccc(C3CCNCC3)cc2)cc(-n2cc(-c3ccc(C(F)(F)F)cc3)nn2)c1,Activity,Mus musculus,inactive
CC(=O)N1CCC(c2ccc(-c3cc(C(=O)O)cc4cc(-c5ccc(C(F)(F)F)cc5)ccc34)cc2)CC1,Ki,Translocator protein,0.51 µM
same,solubility,[1]; buffer,0.09 µg/mL
same,Ki,D(1B) dopamine receptor,4.38 µM
same,Activity,Mus musculus,Active
same,solubility,[2]; buffer,2.32 µg/mL
NC(=O)c1ccc(-c2cc(C(=O)O)cc(-c3cn(-c4ccc(C(F)(F)F)cc4)nn3)c2)cc1,Ki,[3],2.91 µM
same,Ki,[4],0.5 µM
same,Ki,[5],2.48 µM
O=C(O)c1cc(-c2ccc(N3CCNCC3)cc2)cc(-n2cc(-c3ccc(C(F)(F)F)cc3)nn2)c1,Ki,[3],6.7 µM
same,Ratio IC50,Homo sapiens,2.1
O=C(O)c1cc(-c2ccc(C34CCN(CC3)CC4)cc2)cc(-n2cc(-c3ccc(C(F)(F)F)cc3)nn2)c1,half-life,[6],0.72 h
same,Papp,[7],0.09 ×10⁻⁶ cm/s
same,concentration at 4 h,[8],163 nM
same,Stability,[9],79.5%
same,Stability,[10],86.8%
same,solubility,"[1]; aqueous, read-out: solubility",2.8 to 14.5 µg/mL
same,fold change (FC),[11],-0.09
same,Drug uptake,[12],200 to 400 ng/kg
same,concentration at 2 h,[13],206 nM
same,IC50,Cytochrome P450 2C19,> 30 µM
same,IC50,Cytochrome P450 2D6,> 30 µM
same,bioavailability,[14],100%
same,IC50,P2Y purinoceptor 14 [15],0.105 µM
same,Cmax,[16],900 ng/mL
same,t1/2,[17],3.2 h
same,IC50,HepG2,> 20 µM
same,IC50,P2Y purinoceptor 14 [18],0.845 µM
same,t1/2,[19],1.8 h
same,IC50,Cytochrome P450 2C9,> 30 µM
same,t1/2,[20],5.18 h
same,IC50,[21],16.8 µM
same,Stability,[22],89.4%
same,solubility,"[2]; aqueous, read-out: solubility",0.1 to 1.1 µg/mL
same,Stability,[23],106%
same,Stability,[24],102%
same,Tmax,[25],3 to 4 h
same,half-life,[26],4.6 h
O=C(O)c1cc(-c2ccc(C3CCNCC3)cc2)cc(-c2cn(-c3ccc(C(F)(F)F)cc3)nn2)c1,EC50,Cannabinoid receptor 1 [27],> 10 µM
same,Fu,[28],1.33%
same,EC50,Cannabinoid receptor 2 [29],> 10 µM
same,EC50,Cannabinoid receptor 2 [30],> 10 µM
same,EC50,Cannabinoid receptor 1 [31],> 10 µM
same,Fu,[32],1.25%
same,Ki,[5],3.79 µM
same,Activity,Mus musculus,Active
NCCCNC(=O)c1ccc(-c2cc(C(=O)O)cc(-n3cc(-c4ccc(C(F)(F)F)cc4)nn3)c2)s1,Fu,[28],0.83%
same,Ki,[33],4.34 µM
same,Activity,Mus musculus,Active
